The source made the active and inactive calls.
Columns and labels:
Mus musculus [1] = species on record: Mus musculus; assay: Protective index, ratio of TD50 for mouse by rotarod test to ED50 for mouse by MES test; type: functional
Mus musculus [2] = assay: Anticonvulsant activity in mouse assessed as pentylenetetrazole-induced clonic seizures at 30 mg/kg, ip administered 30 mins before pentylenetetrazole challenge measured after 0.5 hrs; type: functional; conditions: route intraperitoneal
Mus musculus [3] = assay: Anticonvulsant activity in mouse assessed as pentylenetetrazole-induced tonic seizures at 30 mg/kg, ip administered 30 mins before pentylenetetrazole challenge measured after 0.5 hrs; type: functional; conditions: route intraperitoneal
Mus musculus [4] = assay: Anticonvulsant activity in mouse assessed as isoniazid-induced clonic seizures at 30 mg/kg, ip administered 30 mins before isoniazid challenge measured after 1 hr; type: functional; conditions: route intraperitoneal
Mus musculus [5] = assay: Anticonvulsant activity in mouse assessed as isoniazid-induced tonic seizures at 30 mg/kg, ip administered 30 mins before isoniazid challenge measured after 1 hr; type: functional; conditions: route intraperitoneal
Mus musculus [6] = assay: Anticonvulsant activity in mouse assessed as 3-mercaptopropionic acid-induced clonic seizures at 30 mg/kg, ip administered 30 mins before 3-mercaptopropionic acid challenge measured after 0.5 hrs; type: functional; conditions: route intraperitoneal
Method in brief: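 Mice, 10 per group, dosed i.p. with 30 mg/kg. 30 min later they received 3-mercaptopropionic acid 60 mg/kg sc in saline. Each mouse was observed alone for 0.5 h for seizures.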

Mus musculus [7] = assay: Anticonvulsant activity in mouse assessed as 3-mercaptopropionic acid-induced tonic seizures at 30 mg/kg, ip administered 30 mins before 3-mercaptopropionic acid challenge measured after 0.5 hrs; type: functional; conditions: route intraperitoneal
Method in brief: (§1)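 KunMing mice (18–22 g) in groups of 10 received the test agent, dissolved in DMSO, i.p. 30 min before challenge. The challenge was 3-mercaptopropionic acid, 60 mg/kg in saline, given s.c. Mice were then held in individual cages and observed for 0.5 h for seizures and death.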

Mus musculus [8] = assay: Anticonvulsant activity in mouse assessed as thiosemicarbazide-induced clonic seizures at 30 mg/kg, ip administered 30 mins before thiosemicarbazide challenge measured after 2.5 hrs; type: functional; conditions: route intraperitoneal
Method in brief: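 Thiosemicarbazide challenge, 50 mg/kg i.p., given 30 min after 30 mg/kg i.p. test compound. Mice, 10 per group, were caged individually and observed for 2.5 h. Clonic and tonic seizures and lethality were recorded.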

Mus musculus [9] = assay: Anticonvulsant activity in mouse assessed as thiosemicarbazide-induced tonic seizures at 30 mg/kg, ip administered 30 mins before thiosemicarbazide challenge measured after 2.5 hrs; type: functional; conditions: route intraperitoneal
Method in brief: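 Mice (KunMing, 18–22 g, n = 10 per group) were pretreated i.p. with compound in DMSO. After 30 min, thiosemicarbazide was given at 50 mg/kg i.p. Animals were caged individually and observed for 2.5 h, and the number of clonic seizures, tonic seizures and deaths was recorded.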

Mus musculus [10] = assay: Anticonvulsant activity in mouse assessed as bicuculline-induced clonic seizures at 30 mg/kg, ip administered 30 mins before bicuculline challenge measured after 0.5 hrs; type: functional; conditions: route intraperitoneal
Method in brief: (§2)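 Bicuculline 2.7 mg/kg sc, injected 15–45 min after preparation, given 30 min after 30 mg/kg i.p. test compound. Mice, 10 per group, were isolated and watched for at least 30 min for clonic and tonic seizures and lethality.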

Mus musculus [11] = assay: Anticonvulsant activity in mouse assessed as bicuculline-induced tonic seizures at 30 mg/kg, ip administered 30 mins before bicuculline challenge measured after 0.5 hrs; type: functional; conditions: route intraperitoneal; method in brief: as §2
Mus musculus [12] = assay: Anticonvulsant activity in mouse assessed as bicuculline-induced death at 30 mg/kg, ip administered 30 mins before bicuculline challenge measured after 0.5 hrs; type: functional; conditions: route intraperitoneal
Method in brief: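 Groups of 10 KunMing mice (18–22 g) were dosed i.p. with compound in DMSO. After 30 min they received bicuculline, 2.7 mg/kg s.c., injected within 15–45 min of preparation because of its instability. Mice were isolated and watched for at least 30 min, and clonic seizures, tonic seizures and lethality were recorded.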

Mus musculus [13] = assay: Anticonvulsant activity in mouse assessed as protection against maximal electroshock-induced seizures at 100 mg/kg, ip measured after 0.5 hrs; type: functional, organism-based; set-up: dose 100 mg/kg
Method in brief: (§3)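 Phase-I MES screen in KunMing mice, 18–22 g. Compounds dissolved in DMSO and given i.p. at 30, 100 or 300 mg/kg. The MES test followed the NIH ADD protocol and was read at 0.5 h and 4 h after dosing. Six mice per group, scored as number protected/number tested.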

Mus musculus [14] = assay: Anticonvulsant activity in mouse assessed as protection against maximal electroshock-induced seizures at 300 mg/kg, ip measured after 4 hrs; type: functional, organism-based; set-up: dose 300 mg/kg; method in brief: as §3
Mus musculus [15] = assay: Anticonvulsant activity in mouse assessed as protection against maximal electroshock-induced seizures at 100 mg/kg, ip measured after 4 hrs; type: functional, organism-based; set-up: dose 100 mg/kg; method in brief: as §3
Mus musculus [16] = assay: Anticonvulsant activity in mouse assessed as protection against maximal electroshock-induced seizures at 30 mg/kg, ip measured after 4 hrs; type: functional, organism-based; set-up: dose 30 mg/kg; method in brief: as §3
Mus musculus [17] = assay: Anticonvulsant activity in mouse assessed as protection against maximal electroshock-induced seizures at 10 mg/kg, ip measured after 4 hrs; type: functional, organism-based; set-up: dose 10 mg/kg
Mus musculus [18] = assay: Anticonvulsant activity in ip dosed mouse assessed as protection against maximal electroshock-induced seizures; type: functional
Method in brief: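 KunMing mice, 18–22 g, compounds in DMSO, given i.p. at a range of doses, groups of 10. MES test per NIH ADD program. Read-out was seizure protection, with at least three points in the 10–90% range.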

[19] = Neurotoxicity in ip dosed mouse assessed as time spent on rotarod by rotarod test; type: toxicity, organism-based; conditions: in vivo
Method in brief: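 Rotarod neurotoxicity in KunMing mice, 18–22 g, compounds in DMSO given i.p. Mice were pretrained on a 3.2 cm diameter rod at 10 rpm. Toxicity was defined as failure to stay on the rod for at least 1 min in each trial.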

Mus musculus [20] = assay: Anticonvulsant activity in mouse assessed as protection against maximal electroshock-induced seizures at 10 mg/kg, ip measured after 0.5 hrs; type: functional, organism-based; set-up: dose 10 mg/kg
Mus musculus [21] = assay: Anticonvulsant activity in mouse assessed as protection against maximal electroshock-induced seizures at 30 mg/kg, ip measured after 0.5 hrs; type: functional, organism-based; set-up: dose 30 mg/kg; method in brief: as §3
Mus musculus [22] = assay: Anticonvulsant activity in mouse assessed as 3-mercaptopropionic acid-induced death at 30 mg/kg, ip administered 30 mins before 3-mercaptopropionic acid challenge measured after 0.5 hrs; type: functional; conditions: route intraperitoneal; method in brief: as §1

Row | Structure (SMILES) | PI (Mus musculus [1]) | Activity (Mus musculus [13]) | Activity (Mus musculus [14]) | Activity (Mus musculus [15]) | Activity (Mus musculus [16]) | Activity (Mus musculus [17]) | ED50 (Mus musculus [18]) [mg/kg] | TD50 [19] [mg/kg] | also measured
1 | NC(=O)N1c2ccccc2C=Cc2ccccc21 [CARBAMAZEPINE] | 6.4 |  |  |  |  |  |  |  | Activity (Mus musculus [2]): 100%; Activity (Mus musculus [3]): 0%; Activity (Mus musculus [4]): 60%; Activity (Mus musculus [5]): 0%; Activity (Mus musculus [6]): 100%; Activity (Mus musculus [7]): 0%; Activity (Mus musculus [8]): 100%; Activity (Mus musculus [9]): 0%; Activity (Mus musculus [10]): 100%; Activity (Mus musculus [11]): 0%; Activity (Mus musculus [12]): 20%
2 | COc1ccc(COc2ccc3c(c2)-c2nncn2CCO3)cc1 |  | Active | inactive | inactive | inactive | inactive | > 100 |  | 
3 | Fc1ccc(COc2ccc3c(c2)-c2nncn2CCO3)cc1 | 2.3 | Active | inactive | inactive | inactive | inactive | 27.4 | 63.4 | 
4 | CCCCOc1ccc2c(c1)-c1nncn1CCO2 | 4.2 | Active | inactive | inactive | inactive | inactive | 11 | 45.6 | Activity (Mus musculus [20]): Active
5 | CCCOc1ccc2c(c1)-c1nncn1CCO2 | 2.9 | Active | inactive | inactive | inactive | inactive | 19 | 54.8 | 
6 | CCCCCCCCOc1ccc2c(c1)-c1nncn1CCO2 | 5.8 | Active | inactive | inactive | inactive | inactive | 11 | 63.4 | Activity (Mus musculus [20]): Active
7 | Brc1cccc(COc2ccc3c(c2)-c2nncn2CCO3)c1 | 3.6 | Active | inactive | inactive | inactive | inactive | 25 | 91.3 | 
8 | Clc1ccccc1COc1ccc2c(c1)-c1nncn1CCO2 | 2.4 | Active | inactive | inactive | inactive | inactive | 38.3 | 91.3 | 
9 | Cc1ccc(COc2ccc3c(c2)-c2nncn2CCO3)cc1 |  | Active | inactive | inactive | inactive | inactive | > 100 |  | 
10 | CCCCCCCOc1ccc2c(c1)-c1nncn1CCO2 | 9.5 | Active | inactive | inactive | inactive | inactive | 6.9 | 65.7 | Activity (Mus musculus [21]): Active; Activity (Mus musculus [20]): Active; Activity (Mus musculus [2]): 80%; Activity (Mus musculus [3]): 0%; Activity (Mus musculus [4]): 0%; Activity (Mus musculus [5]): 0%; Activity (Mus musculus [6]): 100%; Activity (Mus musculus [7]): 0%; Activity (Mus musculus [22]): 20%; Activity (Mus musculus [8]): 100%; Activity (Mus musculus [9]): 30%; Activity (Mus musculus [10]): 100%; Activity (Mus musculus [11]): 0%
11 | COc1ccc2c(c1)-c1nncn1CCO2 |  |  | inactive | inactive | inactive | inactive | > 100 |  | 
12 | CCCCCCOc1ccc2c(c1)-c1nncn1CCO2 | 6 | Active | inactive | inactive | inactive | inactive | 10 | 60 | Activity (Mus musculus [20]): Active
13 | Clc1ccc(COc2ccc3c(c2)-c2nncn2CCO3)cc1 | 1.8 | Active | inactive | inactive | inactive | inactive | 60 | 110 | 
14 | CCCCCOc1ccc2c(c1)-c1nncn1CCO2 | 3.8 | Active | inactive | inactive | inactive | inactive | 15.8 | 60 | Activity (Mus musculus [20]): Active
15 | c1ccc(COc2ccc3c(c2)-c2nncn2CCO3)cc1 | 4.6 | Active | inactive | inactive | inactive | inactive | 16.4 | 76 | Activity (Mus musculus [21]): Active
16 | Clc1cccc(COc2ccc3c(c2)-c2nncn2CCO3)c1 | 1.5 | Active | inactive | inactive | inactive | inactive | 82.2 | 127 | 
17 | Brc1ccccc1COc1ccc2c(c1)-c1nncn1CCO2 | 2.6 | Active | inactive | inactive | inactive | inactive | 41.7 | 110 | 
18 | Fc1ccccc1COc1ccc2c(c1)-c1nncn1CCO2 | 5.1 | Active | inactive | inactive | inactive | inactive | 18 | 91.3 | Activity (Mus musculus [21]): Active
19 | Brc1ccc(COc2ccc3c(c2)-c2nncn2CCO3)cc1 |  | Active | inactive | inactive | inactive | inactive | > 100 |  | 
20 | Fc1cccc(COc2ccc3c(c2)-c2nncn2CCO3)c1 | 3.2 | Active | inactive | inactive | inactive | inactive | 23.7 | 76 | 
21 | CCOc1ccc2c(c1)-c1nncn1CCO2 |  | Active | inactive | inactive | inactive | inactive | > 100 |  | 

— ChEMBL document CHEMBL1177876, “Design and synthesis of 10-alkoxy-5, 6-dihydro-triazolo[4,3-d]benzo[f][1,4]oxazepine derivatives with anticonvulsant activity” (Eur J Med Chem, 2010)
